# Measured values published in ChEMBL document CHEMBL1821649, “Synthesis, characterization of some benzazoles bearing pyridine moiety: search for novel anticancer agents” (2011).
# Experiments:
# Type in all cases: functional
# SK-MEL-28 = assay: Antitumor activity against human SK-MEL-28 cells after 48 hrs by SRB assay; details: SK-MEL-28, 48 h
# How it was run: (§1)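 NCI-60 human tumour cell panel run under the National Cancer Institute Drug Evaluation Branch protocol. Compounds passing a single-dose prescreen were retested on all lines at five 10-fold dilutions. Growth was expressed as percent growth of treated cells. Response parameters were GI50 (molar concentration giving 50% growth inhibition), TGI (total growth inhibition) and LC50 (median lethal concentration).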
# UACC-257 = assay: Antitumor activity against human UACC257 cells after 48 hrs by SRB assay; details: UACC-257, 48 h
# How it was run: (§2)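 NCI-60 human cancer cell line panel run under the NCI Drug Evaluation Branch protocol. Compounds were first screened at a single dose. Those meeting preset inhibition thresholds were retested at five 10-fold dilutions. Output was percent growth of treated cells, given as % growth inhibition. GI50, TGI and LC50 values were derived from the five-dose data.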
# K562 = assay: Antitumor activity against human K562 cells after 48 hrs by SRB assay; details: K562, 48 h; how it was run: as §1
# SF-539 = assay: Antitumor activity against human SF539 cells after 48 hrs by SRB assay; details: SF-539, 48 h; how it was run: as §1
# CAKI-1 = assay: Antitumor activity against human Caki1 cells after 48 hrs by SRB assay; details: CAKI-1, 48 h; how it was run: as §1
# SR = assay: Antitumor activity against human SR cells after 48 hrs by SRB assay; how it was run: as §1
# COLO 205 = assay: Antitumor activity against human COLO205 cells after 48 hrs by SRB assay; details: COLO 205, 48 h; how it was run: as §1
# HCC 2998 = assay: Antitumor activity against human HCC2998 cells after 48 hrs by SRB assay; details: HCC 2998, 48 h; how it was run: as §1
# SF-295 = assay: Antitumor activity against human SF295 cells after 48 hrs by SRB assay; details: SF-295, 48 h; how it was run: as §1
# MDA-MB-231 = assay: Antitumor activity against human MDA-MB-231 cells after 48 hrs by SRB assay; details: MDA-MB-231, 48 h; how it was run: as §1
# OVCAR-5 = assay: Antitumor activity against human OVCAR5 cells after 48 hrs by SRB assay; details: OVCAR-5, 48 h; how it was run: as §1
# HOP-62 = assay: Antitumor activity against human HOP62 cells after 48 hrs by SRB assay; details: HOP-62, 48 h; how it was run: as §1
# SK-MEL-2 = assay: Antitumor activity against human SK-MEL-2 cells after 48 hrs by SRB assay; details: SK-MEL-2, 48 h; how it was run: as §1
# HCT-116 = assay: Antitumor activity against human HCT116 cells after 48 hrs by SRB assay; details: HCT-116, 48 h; how it was run: as §1
# A549 = assay: Antitumor activity against human A549 cells after 48 hrs by SRB assay; details: A549, 48 h; how it was run: as §1
# U-251 = assay: Antitumor activity against human U251 cells after 48 hrs by SRB assay; details: U-251, 48 h; how it was run: as §2
# DU-145 = assay: Antitumor activity against human DU145 cells after 48 hrs by SRB assay; details: DU-145, 48 h; how it was run: as §1
# UACC-62 = assay: Antitumor activity against human UACC62 cells after 48 hrs by SRB assay; details: UACC-62, 48 h; how it was run: as §2
# CCRF-CEM = assay: Antitumor activity against human CCRF-CEM cells after 48 hrs by SRB assay; how it was run: as §1
# SK-OV-3 = assay: Antitumor activity against human SKOV3 cells after 48 hrs by SRB assay; details: SK-OV-3, 48 h; how it was run: as §1
# ACHN = assay: Antitumor activity against human ACHN cells after 48 hrs by SRB assay; how it was run: as §1
# RPMI-8226 = assay: Antitumor activity against human RPMI8226 cells after 48 hrs by SRB assay; details: RPMI-8226, 48 h; how it was run: as §1
# TK-10 = assay: Antitumor activity against human TK10 cells after 48 hrs by SRB assay; details: TK-10, 48 h; how it was run: as §2
# OVCAR-8 = assay: Antitumor activity against human OVCAR8 cells after 48 hrs by SRB assay; details: OVCAR-8, 48 h; how it was run: as §1
# [1] = read-out: LC50 (the source's name)
compound,measurement,setting,value
Cc1cc2nc(-c3c(N)ncc(C#N)c3-c3ccc(Cl)cc3)[nH]c2cc1C,GI50,SK-MEL-28,5.8 µM
same,LC50 (median lethal concentration),SK-MEL-28,> 100 µM
same,TGI,SK-MEL-28,40.2 µM
same,GI50,UACC-257,11.4 µM
same,LC50,UACC-257,> 100 µM
same,TGI,UACC-257,82.6 µM
same,GI50,K562,31.5 µM
same,LC50,K562,> 100 µM
same,TGI,K562,> 100 µM
same,GI50,SF-539,2070 nM
same,TGI,SF-539,5.78 µM
same,CC50,SF-539; [1],27 µM
same,GI50,CAKI-1,12.1 µM
same,TGI,CAKI-1,> 100 µM
same,CC50,CAKI-1; [1],> 100 µM
same,GI50,SR,28.7 µM
same,LC50 (median lethal concentration),SR,> 100 µM
same,TGI,SR,> 100 µM
same,GI50,COLO 205,6.24 µM
same,LC50,COLO 205,> 100 µM
same,TGI,COLO 205,83.4 µM
same,GI50,HCC 2998,20.9 µM
same,TGI,HCC 2998,> 100 µM
same,CC50,HCC 2998; [1],> 100 µM
same,GI50,SF-295,10 µM
same,TGI,SF-295,27.5 µM
same,CC50,SF-295; [1],75.6 µM
same,GI50,MDA-MB-231,10.5 µM
same,TGI,MDA-MB-231,44.2 µM
same,CC50,MDA-MB-231; [1],> 100 µM
same,GI50,OVCAR-5,14.7 µM
same,TGI,OVCAR-5,> 100 µM
same,CC50,OVCAR-5; [1],> 100 µM
same,GI50,HOP-62,6.36 µM
same,TGI,HOP-62,21.7 µM
same,CC50,HOP-62; [1],55.9 µM
same,GI50,SK-MEL-2,20.4 µM
same,LC50 (median lethal concentration),SK-MEL-2,> 100 µM
same,TGI,SK-MEL-2,> 100 µM
same,GI50,HCT-116,3.47 µM
same,TGI,HCT-116,19.7 µM
same,CC50,HCT-116; [1],66.3 µM
same,GI50,A549,4.17 µM
same,TGI,A549,24.9 µM
same,CC50,A549; [1],> 100 µM
same,GI50,U-251,5.48 µM
same,TGI,U-251,21.4 µM
same,CC50,U-251; [1],66.2 µM
same,GI50,DU-145,5.68 µM
same,TGI,DU-145,27.1 µM
same,CC50,DU-145; [1],93.1 µM
same,GI50,UACC-62,11 µM
same,LC50,UACC-62,> 100 µM
same,TGI,UACC-62,53.2 µM
same,GI50,CCRF-CEM,24.6 µM
same,LC50,CCRF-CEM,> 100 µM
same,TGI,CCRF-CEM,> 100 µM
same,GI50,SK-OV-3,11.9 µM
same,LC50,SK-OV-3,65.1 µM
same,TGI,SK-OV-3,27.9 µM
same,GI50,ACHN,11.1 µM
same,TGI,ACHN,> 100 µM
same,CC50,ACHN; [1],> 100 µM
same,GI50,RPMI-8226,5.55 µM
same,TGI,RPMI-8226,> 100 µM
same,CC50,RPMI-8226; [1],> 100 µM
same,GI50,TK-10,4.67 µM
same,TGI,TK-10,21.3 µM
same,CC50,TK-10; [1],69.5 µM
same,GI50,OVCAR-8,4.53 µM
same,LC50 (median lethal concentration),OVCAR-8,> 100 µM
same,TGI,OVCAR-8,29.6 µM
